Broadly, the ED50 is the dose at which the effect has come halfway, by size or by number of responders. As a reminder, the TD50 is the 50% point of the dose-response relation for the toxic effect studied. A word on the logP: it is a log measure of how a compound divides between an organic and an aqueous phase. Usually logD stands for the decadic logarithm of the distribution of all forms, ionised or not, between an organic phase and buffer at a given pH. Low readings indicate a more hydrophilic compound, high ones a more lipophilic compound.

The species entered for data set [1] is Mus musculus. The data set is described as follows: Tested for anticonvulsant activity by measuring rate of mice protected against electric shock applied at 0.5 hr after injection in maximal electroshock seizure (MES) test; out of 6. The format is functional. Put shortly:
(§1)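 Screen in male OF-1 mice (22-25 g), groups of six or seven, given 30 mg/kg ip at 10 mL/kg. Corneal electroshock (50 mA, 60 Hz, 0.2 s) was applied 0.5 or 3 h post-injection. Protection was scored as abolition of hind limb tonic extension and reported as the rate of protected mice.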

The species entered for data set [2] is Mus musculus. Description: Tested for anticonvulsant activity by measuring rate of mice protected against electric shock applied at 3 h after injection in maximal electroshock seizure (MES) test; out of 6. The format is functional. Put shortly:
as §1
Background: Protection in the maximal electroshock model is a classic sign of anticonvulsant action.

The test system of data set [3] is Rattus norvegicus. Description: Urinary volume excreted over 4 hr by rats after oral administration of 30 mg/kg. The format is functional, Urine. Summed up:
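Male Wistar rats (193-229 g) were dosed orally with 30 mg/kg in 0.9% NaCl/0.1% methocel at 40 mL/kg; three rats shared a metabolism cage. Urine was collected over 4 h and expressed as mL/kg.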

Data set [4] deals with Mus musculus. Description: Tested for anticonvulsant activity by measuring its ability to protect against NMDLA(340 mg/kg) induced convulsions at the time of peak effect of 4h. The format is functional.
In data set [5] the test system is Mus musculus. Description: Tested for anticonvulsant activity by measuring its ability to protect against bicuculline (2.7 mg/kg) induced convulsions at the time of peak effect of 4h. It counts as functional.
The species named for data set [6] is Mus musculus. Description: Tested for anticonvulsant activity by measuring its ability to protect against electric shock in maximal electroshock seizure (MES) test at the time of peak effect of 4 hr. The format is functional.
The subject of data set [7] is Mus musculus. Description: Tested for anticonvulsant activity by measuring its ability to protect against pentetrazole (85 mg/kg) induced convulsions at the time of peak effect of 4h. The format is functional. Summed up: (§2)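 Groups of eight male OF-1 mice (22-25 g) received the test compound ip (10 mL/kg) at doses up to 100 mg/kg. At the MES-derived time of peak effect, pentetrazole 85 mg/kg in 0.9% NaCl was given sc and protection against convulsions recorded. ED50 and 95% confidence intervals were computed by Litchfield–Wilcoxon.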

Data set [8] concerns Mus musculus. The data set is described as follows: Tested for anticonvulsant activity by measuring its ability to protect against strychnine(1.2 mg/kg) induced convulsions at the time of peak effect of 4 hr. It counts as functional.
The nature of data set [9]: Neurotoxicity was evaluated at a time of peak effect of 4 hr. The note with it: mouse. The format is toxicity.
Data set [10] can be described thus: Partition coefficient (logP). The format is physicochemical. The note with it: octanol/water. Put shortly: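 log P obtained by extrapolation from RP-HPLC log k′. The basis is a correlation of log k′ with shake-flask log P in 1-octanol/phosphate buffer pH 7.40, built from reference compounds.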
Data set [11] is filed under the species Mus musculus. The data set is described as follows: Tested for anticonvulsant activity by measuring rate of mice protected against electric shock applied at 3 hr after injection in maximal electroshock seizure (MES) test; out of 7. The format is functional. Summed up:
as §1

Data set [12] in a line: Partition coefficient in 1-octanol phosphate buffer at pH 7.40. It counts as physicochemical. The note with it: pH 7.4. Put shortly:
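Shake-flask partition between 1-octanol and phosphate buffer at pH 7.40.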

Data set [13] deals with Mus musculus. Description: Tested for anticonvulsant activity by measuring its ability to protect against strychnine(1.2 mg/kg) induced convulsions at the time of peak effect of 3h. The format is functional. Put shortly:
(§3)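 OF-1 male mice, eight per group, were given compound ip at up to 100 mg/kg. At the MES time of peak effect, a convulsant in 0.9% NaCl was injected sc; bicuculline was dissolved in warmed 0.1 N HCl/0.9% NaCl and used within 30 min. ED50 with 95% CI was computed by Litchfield–Wilcoxon.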

The subject of data set [14] is Mus musculus. Description: Tested for anticonvulsant activity by measuring its ability to protect against NMDLA(340 mg/kg) induced convulsions at the time of peak effect of 3h. It counts as functional. Put shortly: as §3
Data set [15] has as its system Mus musculus. The data set is described as follows: Tested for anticonvulsant activity by measuring its ability to protect against bicuculline (2.7 mg/kg) induced convulsions at the time of peak effect of 3h. The format is functional. Summed up: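 Male OF-1 mice (22-25 g), eight per group, given the test compound ip (10 mL/kg) at doses up to 100 mg/kg. Bicuculline 2.70 mg/kg, dissolved in warmed 0.1 N HCl plus 0.9% NaCl (10 mL/kg) and used within 30 min, was injected sc at the MES time of peak effect. Protection scored; ED50 with 95% CI by Litchfield–Wilcoxon.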

For data set [16], the species on record is Mus musculus. Description: Tested for anticonvulsant activity by measuring its ability to protect against electric shock in maximal electroshock seizure (MES) test at the time of peak effect of 3h. It counts as functional. Put shortly: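 Male OF-1 mice (22-25 g) were dosed ip at 10 mL/kg and tested at the peak-effect time. Corneal electroshock was 50 mA, 60 Hz, 0.2 s; protection meant abolition of hind limb tonic extension. Groups of eight mice received varying doses. ED50 with 95% CI was computed by Litchfield–Wilcoxon.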

The test system of data set [17] is Mus musculus. The data set is described as follows: Tested for anticonvulsant activity by measuring its ability to protect against pentetrazole (85 mg/kg) induced convulsions at the time of peak effect of 3h. It counts as functional. Summed up:
as §3

Data set [18] is described as follows: Neurotoxicity was evaluated at a time of peak effect of 3h. It counts as toxicity. The note with it: mouse.
In data set [19] the test system is Mus musculus. The data set is described as follows: Tested for anticonvulsant activity by measuring its ability to protect against strychnine(1.2 mg/kg) induced convulsions at the time of peak effect of 2 hr. It counts as functional. Put shortly: as §3
Data set [20] has as its system Mus musculus. The data set is described as follows: Tested for anticonvulsant activity by measuring its ability to protect against NMDLA(340 mg/kg) induced convulsions at the time of peak effect of 2 hr. The format is functional. Put shortly: as §3
For data set [21], the species on record is Mus musculus. Description: Tested for anticonvulsant activity by measuring its ability to protect against electric shock in maximal electroshock seizure (MES) test at the time of peak effect of 2 hr.
Data set [22] relates to Mus musculus. Description: Tested for anticonvulsant activity by measuring its ability to protect against pentetrazole (85 mg/kg) induced convulsions at the time of peak effect of 2 hr. It counts as functional. Summed up: as §2
In data set [23] the test system is Mus musculus. Description: Tested for anticonvulsant activity by measuring its ability to protect against bicuculline (2.7 mg/kg) induced convulsions at the time of peak effect of 2 hr. It counts as functional. Put shortly:
as §3

On to `Cc1cccc(Nc2ccncc2S(=O)(=O)NC(=O)NC(C)C)c1` [TORSEMIDE], for which the “No. of mice protected” value in [1] and in [2] was 0 in each case. For the same compound, the Diuresis in data set [3] turned out to be 88 mL/kg.

Take `O=S(=O)(NC(=S)NC1CCCCC1)c1cnccc1NC1CCCCCCC1`: the ED50 was over 100 mg/kg in data set [4]; over 100 mg/kg in [5]; 1.19 mg/kg in [6]; over 100 mg/kg in [7]; over 100 mg/kg in data set [8]. In data set [9], the TD50 at 4 h came to 147 mg/kg.

With `O=[N+]([O-])/C=C(\NC1CCCCCC1)NS(=O)(=O)c1cnccc1NC1CCCCCCC1`, in [10], the logP came out at 2.59. Moreover, the “No. of mice protected” value in data set [1] is given as 2; in [2], 5. In data set [3], this compound registered a Diuresis of 20 mL/kg.

The compound `O=[N+]([O-])/C=C(\NC1CCCCC1)NS(=O)(=O)c1cnccc1NC1CCCCC1` showed a logP in data set [10] of 1.67. Further, the “No. of mice protected” value in [1] came to 0; in [11] it was 4. Moreover, the Diuresis in [3] came out at 20 mL/kg.

As for `CCNc1ccncc1S(=O)(=O)N/C(=C/[N+](=O)[O-])NC(C)C`, the logD in [12] is -0.482.

Compound `O=[N+]([O-])/C=C(\NC1CCCCCCC1)NS(=O)(=O)c1cnccc1NC1CCCCCCC1` showed a logP in [10] of 2.86. Also, the “No. of mice protected” value in data set [1] turned out to be 0; in data set [11], 3. Besides, the Diuresis in data set [3] worked out at 22 mL/kg.

The compound `O=[N+]([O-])/C=C(\NC1CCCCC1)NS(=O)(=O)c1cnccc1NC1CCCCCCC1` came in with a logP in data set [10] of 2.31. Moreover, the “No. of mice protected” value in data set [1] is on record as 1; in data set [11], 7. Besides, the ED50 in [13] is over 100 mg/kg; in [14], over 100 mg/kg; in data set [15] it was over 100 mg/kg; in data set [16], 8.25 mg/kg; in data set [17], over 100 mg/kg. This compound also yielded a Diuresis in data set [3] of 22 mL/kg. The compound also showed a TD50 at 3 h in data set [18] of 114 mg/kg.

Compound `O=[N+]([O-])/C=C(\NC1CCCCCCC1)NS(=O)(=O)c1cnccc1NC1CCCCCC1` showed a logP in [10] of 2.57. Also, the “No. of mice protected” value in data set [1] was found to be 1; in data set [11], 4. Further, the Diuresis in data set [3] amounted to 23 mL/kg.

Consider `O=[N+]([O-])/C=C(\NC1CCCCCC1)NS(=O)(=O)c1cnccc1NC1CCCCC1`, for which the logP in data set [10] is 1.97. The results for the “No. of mice protected” value in data set [1] and in data set [11] were 0 and 5, respectively. The same compound came in with a Diuresis in data set [3] of 20 mL/kg.

`Cc1cccc(Nc2ccncc2S(=O)(=O)N/C(=C/[N+](=O)[O-])NC(C)C)c1` displayed a logD in data set [12] of 1.12.

The compound `O=[N+]([O-])/C=C(\NC1CCCCC1)NS(=O)(=O)c1cnccc1NC1CCCCCC1` had a logP in data set [10] of 1.99. The “No. of mice protected” value is given as 1 in [1] and 5 in data set [2]. In data set [3], the Diuresis amounted to 18 mL/kg.

`Cc1cccc(Nc2ccncc2S(=O)(=O)N/C(=C/[N+](=O)[O-])NC2CCCCC2)c1`: in [10], the logP amounted to 1.66. Further, the “No. of mice protected” value in data set [1] is on record as 1; in [2] it was 2. In data set [3], this compound had a Diuresis of 29 mL/kg.

Take `CC(C)N/C(=C\[N+](=O)[O-])NS(=O)(=O)c1cnccc1NC1CCCC1`: the logD in data set [12] stood at 0.538.

Take `O=[N+]([O-])/C=C(\NC1CCCCCC1)NS(=O)(=O)c1cnccc1NC1CCCCCC1`: in data set [10], the logP came out at 2.3. For the same compound, the “No. of mice protected” value in data set [1] worked out at 1; in data set [2], 5. This compound also registered a Diuresis in data set [3] of 25 mL/kg.

Regarding `O=[N+]([O-])/C=C(\NC1CCCCCCC1)NS(=O)(=O)c1cnccc1NC1CCCCC1`, in data set [10], the logP amounted to 2.27. The “No. of mice protected” value came to 2 in data set [1] and 4 in data set [11]. The Diuresis in [3] came out at 21 mL/kg.

Regarding `O=C1NC(=O)C(c2ccccc2)(c2ccccc2)N1` [PHENYTOIN], the ED50 in [19] was over 100 mg/kg; in [20], over 100 mg/kg; in data set [21], 9.51 mg/kg; in data set [22], over 100 mg/kg; in [23], over 100 mg/kg.

The record behind these values is ChEMBL document CHEMBL1131064, “Design, synthesis, and anticonvulsant activity of 1-(pyrid-3-ylsulfonamido)-2-nitroethylenes” (J Med Chem, 1998).
